# Assay results taken from ChEMBL document CHEMBL1148398, “Design, synthesis, and biological evaluation of thio-containing compounds with serum HDL-cholesterol-elevating properties” (2004).
# Experiments:
# Rattus norvegicus [1] = test: Effect of compound on gain in body weight in 7th group of normal chow-fed male rats after a dose of 100 mg/kg/day; format: functional
# Summary of the method: (§1)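 Male Sprague–Dawley CD rats (60–80 g) on standard chow under a reversed 12 h light/dark cycle. Compound was suspended in 1.3% Tween 80/0.25% CMC and given as a single daily oral gavage dose for 4 days. Rats were fasted overnight and killed 24 h after the last dose. Serum ALT, AST, ALKP and LDH were read on a clinical analyzer. Weight gain was start versus end weight. Mean ± SEM, n = 6.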
# [2] = Effect on serum lipids in 6th group of normal chow-fed male rats after a dose of 50 mg/kg/day was evaluated as ratio of total plasma cholesterol levels to high-density lipoprotein cholesterol levels; format: functional
# Summary of the method: (§2)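 Male Sprague–Dawley CD rats, 60–80 g, chow-fed, dosed by oral gavage daily for 4 days in 1.3% Tween 80/0.25% CMC. Fasted overnight, bled 24 h after the last dose. Serum total cholesterol by enzymatic reagent; HDL-C from cholesterol in FPLC fractions; TPC/HDL-C ratio calculated. Six per group, mean ± SEM.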
# Rattus norvegicus [3] = test: Effect of compound on thyroxine levels in 1st group of normal chow-fed male rats after a dose of 1 mg/kg/day; format: functional, organism-based
# Summary of the method: (§3)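 Male Sprague–Dawley CD rats, 60–80 g, on standard chow with reverse 12 h light/dark cycle. One oral gavage dose daily for 4 days, suspended in 1.3% Tween 80 and 0.25% CMC. Fasted overnight; sacrificed 24 h after the last dose. Serum TC on clinical analyzer, lipoproteins by FPLC with cholesterol per fraction, T4 on analyzer. Mean ± SEM, six rats per group.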
# Rattus norvegicus [4] = test: Effect of compound on triglycerides level in 1st group of normal chow-fed male rats after a dose of 1 mg/kg/day; format: functional, organism-based
# Summary of the method: (§4)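 Male Sprague–Dawley CD rats (60–80 g) on Purina 5001 chow with a reverse 12 h light/dark cycle. Dosed once daily by oral gavage for 4 days, suspended in 1.3% Tween 80 / 0.25% CMC. Fasted overnight and bled 24 h after the last dose. Serum TC and glycerol-blanked TG measured enzymatically; VLDL-C by FPLC fractionation with cholesterol assay. n=6, mean ± SEM.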
# Rattus norvegicus [5] = test: Effect of compound on low-density lipoprotein cholesterol levels in 7th group of normal chow-fed male rats after a dose of 100 mg/kg/day; format: functional, organism-based; summary of the method: as §3
# Rattus norvegicus [6] = test: Effect of compound on alanine aminotransferase (ALT) levels in 4th group of normal chow-fed male rats after a dose of 10 mg/kg/day
# Cricetinae gen. sp. [7] = test: Effect of compound on high-density lipoprotein cholesterol levels in 3rd group of cholesterol-fed male hamsters at 30 mg/kg/day after 14 days of treatment; format: functional, organism-based
# Rattus norvegicus [8] = test: Effect of compound on serum apolipoprotein A1 concentration in chow-fed male rats at a dose of 10 mg/kg/day; format: functional, organism-based
# Summary of the method: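 Separate dose-response study in male Sprague–Dawley CD rats, 60–80 g, on chow. Oral gavage once daily for 4 days in 1.3% Tween 80 / 0.25% CMC; fasted overnight, bled 24 h after last dose. Apo-A1 by ELISA with rabbit anti-rat primary, alkaline phosphatase-conjugated anti-rabbit IgG and p-nitrophenyl phosphate substrate. HDL-C by FPLC fractionation. Mean ± SEM, six per group.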
# Mesocricetus auratus [9] = test: Effect of compound on gain in body weight in 2nd group of cholesterol-fed male hamsters at 10 mg/kg/day after 14 days of treatment
# Rattus norvegicus [10] = test: Effect of compound on triglyceride levels in 4th group of normal chow-fed male rats after a dose of 10 mg/kg/day; format: functional, organism-based; summary of the method: as §4
# [11] = Effect on serum lipids in 1st group of cholesterol-fed male hamsters at 3 mg/kg/day after 14 days of treatment was evaluated as ratio of total cholesterol levels to high-density lipoprotein cholesterol levels; format: functional
# Summary of the method: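 Male Syrian Golden hamsters on chow plus 0.25% cholesterol, 2 weeks before and during dosing. Oral gavage for 14 days in 2% Tween 80/saline. Fasted 4 h before sacrifice. Serum total cholesterol measured enzymatically; HDL-C from cholesterol in FPLC lipoprotein fractions; TC/HDL-C ratio calculated. Six per group, mean ± SEM.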
# Rattus norvegicus [12] = test: Effect of compound on alkaline phosphatase (ALKP) levels in 5th group of normal chow-fed male rats after a dose of 20 mg/kg/day; format: functional, organism-based; summary of the method: as §1
# Rattus norvegicus [13] = test: Effect of compound on high-density lipoprotein cholesterol levels in 6th group of normal chow-fed male rats after a dose of 50 mg/kg/day; format: functional, organism-based
# Cricetinae gen. sp. [14] = test: Effect of compound on total plasma cholesterol levels in 4th group of cholesterol-fed male hamsters at 100 mg/kg/day after 14 days of treatment; conditions: Mesocricetus auratus
# Mesocricetus auratus [15] = test: Effect of compound on gain in body weight in 3rd group of cholesterol-fed male hamsters at 30 mg/kg/day after 14 days of treatment
# Rattus norvegicus [16] = test: Effect of compound on very low-density lipoprotein cholesterol levels in 2nd group of normal chow-fed male rats after a dose of 2 mg/kg/day; format: functional, organism-based; summary of the method: as §4
# Cricetinae gen. sp. [17] = test: Effect of compound on alkaline phosphatase (ALKP) levels in 1st group of cholesterol-fed male hamsters at 3 mg/kg/day after 14 days of treatment; conditions: Mesocricetus auratus
# Rattus norvegicus [18] = test: Percent change in very low-density lipoprotein cholesterol following oral administration of compound in normal chow-fed rats at 100 mg/kg/day for 4 days; format: functional
# Summary of the method: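 Chow-fed male Sprague–Dawley CD rats, 60–80 g, gavaged 100 mg/kg/day for 4 days in 1.3% Tween 80/0.25% CMC. Fasted overnight, bled 24 h after the last dose. Total cholesterol and glycerol-blanked triglycerides read enzymatically; lipoproteins by FPLC with cholesterol per fraction. % change versus control; six per group, p < 0.05.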
# Rattus norvegicus [19] = test: Effect of compound on high-density lipoprotein cholesterol levels in 5th group of normal chow-fed male rats after a dose of 20 mg/kg/day; format: functional, organism-based
# Rattus norvegicus [20] = test: Effect of compound on relative liver weight in 3rd group of normal chow-fed male rats after a dose of 5 mg/kg/day; format: functional
# Summary of the method: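 Chow-fed male Sprague–Dawley CD rats, 60–80 g, dosed by oral gavage once daily for 4 days in 1.3% Tween 80/0.25% CMC. Fasted overnight and sacrificed 24 h after the last dose. Liver weight expressed as % of body weight at termination. Six per group, mean ± SEM.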
# Cricetinae gen. sp. [21] = test: Effect of compound on aspartate aminotransferase (AST) levels in 4th group of cholesterol-fed male hamsters at 100 mg/kg/day after 14 days of treatment; conditions: Mesocricetus auratus
# Cricetinae gen. sp. [22] = test: Effect of compound on aspartate aminotransferase (AST) levels in 2nd group of cholesterol-fed male hamsters at 10 mg/kg/day after 14 days of treatment; conditions: Mesocricetus auratus
# [23] = Effect on serum lipids in 1st group of normal chow-fed male rats after a dose of 1 mg/kg/day was evaluated as ratio of total plasma cholesterol levels to high-density lipoprotein cholesterol levels; format: functional; summary of the method: as §2
# Rattus norvegicus [24] = test: Effect of compound on high-density lipoprotein cholesterol levels in 1st group of normal chow-fed male rats after a dose of 1 mg/kg/day; format: functional, organism-based
compound,measurement,setting,value
CCN1CC(=O)N(c2cc(Cl)ccc2C)C1=S,Body weight,Rattus norvegicus [1],22.5 g
same,Ratio,[2],2.03
same,Serum level,Rattus norvegicus [3],3.65 µg/dL
same,Serum level,Rattus norvegicus [4],18 mg/dL
same,Serum level,Rattus norvegicus [5],8.7 mg/dL
same,Level,Rattus norvegicus [6],58 U l-1
same,Serum level,Cricetinae gen. sp. [7],156 mg/dL
same,Serum level,Rattus norvegicus [8],79.2 mg/dL
same,Body weight,Mesocricetus auratus [9],9.5 g
same,Serum level,Rattus norvegicus [10],21 mg/dL
same,Ratio,[11],3.14
same,Level,Rattus norvegicus [12],385 U l-1
same,Serum level,Rattus norvegicus [13],61 mg/dL
same,Serum level,Cricetinae gen. sp. [14],373 mg/dL
same,Body weight,Mesocricetus auratus [15],8.2 g
same,Serum level,Rattus norvegicus [16],2.8 mg/dL
same,Level,Cricetinae gen. sp. [17],154 U l-1
same,Change,Rattus norvegicus [18],-17.2%
same,Serum level,Rattus norvegicus [19],58 mg/dL
same,Relative liver weight,Rattus norvegicus [20],3.8%
same,Level,Cricetinae gen. sp. [21],424 U l-1
same,Level,Cricetinae gen. sp. [22],345 U l-1
same,Ratio,[23],1.45
same,Serum level,Rattus norvegicus [24],38 mg/dL
